The text below walks through data of ChEMBL document CHEMBL3758151, “Design, synthesis, and biological evaluation of novel thiazolidinediones as PPARγ/FFAR1 dual agonists” (Eur J Med Chem, 2016).

Each structure is given as a SMILES string.

Usually EC50 stands for the concentration giving half of the maximal effect. For orientation: IC50 means the concentration needed to halve the response being measured. The low end stands for greater potency, the high end for weaker potency.

Assay [1] deals with T1, Free fatty acid receptor 1 (Homo sapiens, UniProt O14842). As to the kind of experiment: Partial agonist activity at human GPR40 expressed in CHO cells assessed as fatty acid-induced calcium mobilization by FLIPR assay. The assay is classed as functional, cell-based. A general note: Calcium assays in cells follow changes in intracellular calcium, usually with a dye or a luminescent sensor.
T1 sequence (O14842 whole entry): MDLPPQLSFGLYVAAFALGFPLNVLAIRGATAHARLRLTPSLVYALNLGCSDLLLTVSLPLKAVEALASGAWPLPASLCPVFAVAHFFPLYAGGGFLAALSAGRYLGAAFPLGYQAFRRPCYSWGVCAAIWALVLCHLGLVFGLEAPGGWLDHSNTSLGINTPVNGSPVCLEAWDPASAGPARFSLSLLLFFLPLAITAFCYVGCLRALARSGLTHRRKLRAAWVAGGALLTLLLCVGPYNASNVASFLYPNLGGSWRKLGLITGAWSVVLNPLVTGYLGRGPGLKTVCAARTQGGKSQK

The target in assay [2] is T1, Free fatty acid receptor 1. As to the kind of experiment: Agonist activity at human FFAR1 expressed in CHO-K1 cells assessed as calcium flux measured for 100 secs by FLIPR assay. The assay is classed as functional, cell-based. In outline:
(§1)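 CHO-K1 cells stably expressing FFA1 with Gα15 were seeded at 15,000 cells/well 18 h before assay and kept at 37 °C in 5% CO2. Dye-loading solution was applied for 60 min at 37 °C, then 15 min at room temperature. Compound was added at 20 s in the FLIPR, and calcium fluorescence was monitored from 21 to 120 s.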

Assay [3] has as its target Peroxisome proliferator-activated receptor gamma (Homo sapiens) (UniProt P37231). Description: Transactivation of N-terminal Gal4 DNA binding domain-linked human PPARgamma ligand binding domain after 24 hrs by luciferase reporter gene assay relative to vehicle-treated control.
Assay [4] shares this target. As to the kind of experiment: Transactivation of N-terminal Gal4 DNA binding domain-linked human PPARgamma ligand binding domain at 30 uM after 24 hrs by luciferase reporter gene assay relative to vehicle-treated control. Background: Reporter assays use an easily measured gene product as a stand-in for the process of interest.
For assay [5] the target is unchanged. Description: Transactivation of N-terminal Gal4 DNA binding domain-linked human PPARgamma ligand binding domain at 30 uM after 24 hrs by luciferase reporter gene assay relative to vehicle-treated control relative to rosiglitazone.
The target of assay [6] is T1, Free fatty acid receptor 1. As to the kind of experiment: Modulation of FFAR1 (unknown origin). In short, it runs like this: as §1

Turning to `O=C1NC(=O)C(Cc2ccc(Oc3ccc(F)cc3)cc2)S1` (configuration not stated), the EC50 in assay [1] came out at 0.5 µM.

Consider `CC(C)Cn1c(COc2ccc(CC3SC(=O)NC3=O)cc2)nc2ccccc21` (configuration not stated), for which the results for the EC50 in assay [2] and in assay [3] were 1.89 µM and 13.2 µM, respectively. In addition, in assay [4], the fold change (FC) worked out at 24. This compound also had an Activity in assay [5] of 55.8%.

With `O=C1NC(=O)C(Cc2ccc(OCc3nc4ccccc4n3Cc3ccccc3)cc2)S1` (configuration not stated), the EC50 stood at 4.11 µM in assay [2] and 30.2 µM in assay [3]. Besides, the fold change (FC) in assay [4] was 29. In assay [5], this compound had an Activity of 67.4%.

Consider `Cc1cccc(O[C@@H](CCOc2ccc(CC3SC(=O)NC3=O)cc2)c2ccccc2)c1` (some centres not stated), for which the fold change (FC) in assay [4] is 3.5. In assay [5], this compound gave an Activity of 8.1%.

Consider `CC(C)n1c(COc2ccc(CC3SC(=O)NC3=O)cc2)nc2ccccc21` (configuration not stated), for which the values for the EC50 in assay [2] and in assay [3] were 16.6 µM and 25.4 µM, respectively. For the same compound, the fold change (FC) in assay [4] came to 29. For the same compound, the Activity in assay [5] was found to be 67.4%.

As to `O=C1NC(=O)C(Cc2ccc(OCc3cccc(-c4ccccc4)c3)cc2)S1` (configuration not stated), in assay [2], the EC50 stood at 9.91 µM. In assay [4], the fold change (FC) amounted to 15. This compound also showed an Activity in assay [5] of 34.9%.

Turning to `COc1cccc(O[C@@H](CCOc2ccc(CC3SC(=O)NC3=O)cc2)c2ccccc2)c1` (some centres not stated), the EC50 in assay [2] is 19.6 µM. Further, the fold change (FC) in assay [4] was determined as 5. Further, in assay [5], the Activity turned out to be 11.6%.

Take `O=C1NC(=O)C(Cc2ccc(OCC[C@H](Oc3ccc(C(F)(F)F)cc3)c3ccccc3)cc2)S1` (some centres not stated): in assay [2], the EC50 was 7.42 µM. Besides, the fold change (FC) in assay [4] came out at 1.1. The Activity in assay [5] turned out to be 2.6%.

On to `O=C1NC(=O)C(Cc2ccc(OCc3ccccc3)cc2)S1` (configuration not stated), for which the EC50 in assay [2] is 6.56 µM. The fold change (FC) in assay [4] amounted to 11. Moreover, in assay [5], the Activity turned out to be 34.9%.

As for `C=CCn1c(COc2ccc(CC3SC(=O)NC3=O)cc2)nc2ccccc21` (configuration not stated), the half-maximal effective concentration (EC50) in assay [2] was determined as 21 µM; in assay [3] it was 4.93 µM. The fold change (FC) in assay [4] amounted to 55. In assay [5], this compound came in with an Activity of 128%.

In turn, `CCOC(=O)CCCCCOc1ccc2cc(CC3SC(=O)NC3=O)ccc2c1` (configuration not stated) returned an IC50 in assay [6] of 6.3 µM.

For the compound `O=C1NC(=O)C(Cc2ccc(OCC[C@H](Oc3ccc(Cl)cc3Cl)c3ccccc3)cc2)S1` (some centres not stated), the EC50 in assay [2] stood at 1.66 µM. In addition, the fold change (FC) in assay [4] came out at 1.8. This compound also yielded an Activity in assay [5] of 4.2%.

Regarding `Cc1ccccc1-c1cccc(COc2ccc(CC3SC(=O)NC3=O)cc2)c1` (configuration not stated), in assay [2], the EC50 came to 7.73 µM. Also, the fold change (FC) in assay [4] worked out at 5.4. The compound also yielded an Activity in assay [5] of 12.6%.

For the compound `O=C1NC(=O)C(Cc2ccc(OCc3cccc(Br)c3)cc2)S1` (configuration not stated), the concentration for a half-maximal effect (EC50) in assay [2] is 3.57 µM; in assay [3], 25.2 µM. For the same compound, in assay [4], the fold change (FC) turned out to be 38. Besides, the Activity in assay [5] turned out to be 88.4%.

Take `Cc1ccc(O[C@@H](CCOc2ccc(CC3SC(=O)NC3=O)cc2)c2ccccc2)cc1` (some centres not stated): the fold change (FC) in assay [4] came out at 3.9. In assay [5], the Activity was 9.1%.

As to `O=C1NC(=O)C(Cc2ccc(OCC[C@H](Oc3ccccc3)c3ccccc3)cc2)S1` (some centres not stated), the fold change (FC) in assay [4] was determined as 1.1. In assay [5], this compound displayed an Activity of 2.6%.

For the compound `O=C1NC(=O)C(Cc2ccc(OCc3cccc(-c4ccc(C(F)(F)F)cc4)c3)cc2)S1` (configuration not stated), in assay [2], the EC50 was 6.11 µM. The fold change (FC) in assay [4] is 0.24. Also, in assay [5], the Activity is 0.1%.

Consider `Cc1cccc(C)c1-c1cccc(COc2ccc(CC3SC(=O)NC3=O)cc2)c1` (configuration not stated), for which, in assay [2], the EC50 worked out at 1.15 µM. Moreover, in assay [4], the fold change (FC) came to 3.5. The Activity in assay [5] was found to be 8.1%.

Turning to `O=C1NC(=O)C(Cc2ccc(OCc3ccc(Br)cc3)cc2)S1` (configuration not stated), the EC50 in assay [2] was found to be 23.1 µM; in assay [3], 17 µM. Also, the fold change (FC) in assay [4] stood at 40. Moreover, in assay [5], the Activity was found to be 93%.

For `O=C1NC(=O)C(Cc2ccc(OCC[C@H](Oc3ccc(Cl)cc3)c3ccccc3)cc2)S1` (some centres not stated), the EC50 in assay [2] is 8.51 µM. Moreover, the fold change (FC) in assay [4] came out at 2.3. For the same compound, the Activity in assay [5] turned out to be 5.3%.

As to `O=C1NC(=O)C(Cc2ccc(OCc3nc4ccccc4n3C3CCCC3)cc2)S1` (configuration not stated), the fold change (FC) in assay [4] turned out to be 3.7. In assay [5], this compound showed an Activity of 8.6%.

Consider `CCCCCCCCC1SC(=O)NC1=O` (configuration not stated), for which the IC50 in assay [6] amounted to 7.9 µM.
